The source made the active and inactive calls. The calls are words filed in the database; no cut-off is given here.
How the values were obtained:
[1] = tested on: MCF7; experiment: Cytotoxicity against human MCF7 cells assessed as decrease in cell viability by trypan blue test; format: functional, cell-based
[2] = Cytotoxicity against human Tet21N cells assessed as decrease in cell viability by trypan blue test; format: functional, cell-based
[3] = tested on: HCT-116; experiment: Induction of apoptosis in human HCT116 cells assessed as release of cytochrome C from mitochondria at 3.5 uM by SDS/PAGE analysis; format: functional, cell-based
How it was run: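 HCT116 cells at about 1 × 10^6 per 100 μl were permeabilized with 0.01% digitonin in 150 mM KCl, 1 mM MgCl2, 0.2 mM EGTA and 5 mM Tris for 10 min at room temperature. Supernatant (cytosol) and pellet (mitochondria) were separated by centrifugation. Cytochrome c in each fraction was detected by 15% SDS-PAGE and western blot.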

[4] = tested on: Splenocyte; experiment: Cytotoxicity against BALB/c mouse splenocytes assessed as decrease in cell viability by trypan blue test; format: cell-based
[5] = organism: Homo sapiens; experiment: Induction of apoptosis in human Tet21N cells assessed as caspase-3 cleavage using DEVD-AMC as substrate by fluorescence assay; format: functional, cell-based
[6] = tested on: HCT-116; experiment: Inhibition of mitochondrial respiration in human HCT116 cells after 24 hrs in presence of oligomycin/CCCP/rotenone/antimycin; format: functional, cell-based
How it was run: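 About 15 000 HCT116 cells per well adhered overnight and were treated for 24 h. They were then held 1 h at 37 °C without CO2 in unbuffered DMEM (5 mM glucose, 2 mM glutamine, pH 7.4). Oxygen consumption was measured by Seahorse XF-96: basal, then sequential oligomycin, CCCP, and rotenone plus antimycin A. Data were normalized to total protein per well.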

[7] = tested on: HCT-116; experiment: Induction of apoptosis in human HCT116 cells assessed as caspase-3 cleavage using DEVD-AMC as substrate by fluorescence assay; format: functional, cell-based
[8] = tested on: RKO; experiment: Induction of apoptosis in human RKO cells assessed as PARP cleavage at 50 uM by Western blot analysis; format: functional, cell-based
How it was run: (§1)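 Whole-cell lysates in lysis buffer with protease inhibitors, 10 min room temperature; insoluble material cleared at 13 000 rpm, 20 min, 4 °C; equal protein loaded for SDS-PAGE and blotted; membranes blocked 1 h in 5% non-fat milk; PARP cleavage detected by ECL. HCT116 and RKO in DMEM, SK-N-BE(2) and Tet21N in RPMI 1640 with 10% FCS; Tet21N medium also hygromycin 100 μg ml–1 and geneticin 200 μg ml–1.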

[9] = organism: Homo sapiens; experiment: Induction of apoptosis in human SK-N-BE(2) cells assessed as PARP cleavage at 50 uM by Western blot analysis; format: functional, cell-based; how it was run: as §1
[10] = tested on: HCT-116; experiment: Induction of apoptosis in human HCT116 cells assessed as PARP cleavage at 20 uM by Western blot analysis; format: functional, cell-based; how it was run: as §1
[11] = organism: Homo sapiens; experiment: Induction of apoptosis in human Tet21N cells assessed as PARP cleavage at 5 to 15 uM by Western blot analysis; format: functional, cell-based; how it was run: as §1
[12] = tested on: HCT-116; experiment: Inhibition of mitochondrial respiration in human HCT116 cells at 1 to 2 uM after 24 hrs in presence of oligomycin/CCCP/rotenone/antimycin; format: functional, cell-based
How it was run: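 About 15 000 cells per well adhered overnight, then treated 24 h. Washed and held 1 h at 37 °C without CO2 in unbuffered DMEM (5 mM glucose, 2 mM glutamine, pH 7.4). Seahorse XF-96 oxygen consumption read: basal, then oligomycin (proton leak), CCCP (spare capacity), rotenone plus antimycin A (non-mitochondrial). Normalized to total protein per well.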

[13] = tested on: HCT-116; experiment: Cell cycle arrest in human HCT116 cells assessed as accumulation at sub-G1 phase by propidium iodide staining-based flow cytometric method (reference value: 0.8%); format: functional

C[C@H]1[C@H](C)CC[C@]2(C(=O)OCCOCCOCC[P+](c3ccccc3)(c3ccccc3)c3ccccc3)CC[C@]3(C)C(=CC[C@@H]4[C@@]5(C)CC[C@H](O)C(C)(C)[C@@H]5CC[C@]43C)[C@H]12
IC50 ([1]; Homo sapiens, MCF7): 1590 nM
IC50 ([2]; Homo sapiens): 810 nM
Activity [3]: Active

C=C(C)[C@@H]1CC[C@]2(C(=O)OCCCC[P+](c3ccccc3)(c3ccccc3)c3ccccc3)CC[C@]3(C)[C@H](CC[C@@H]4[C@@]5(C)CC[C@H](OC(=O)C(Cl)Cl)C(C)(C)[C@@H]5CC[C@]43C)[C@@H]12
IC50 ([1]; Homo sapiens, MCF7): 800 nM
IC50 ([2]; Homo sapiens): 1260 nM
Activity [3]: Active
IC50 [4]: 1950 nM

C=C(C)[C@@H]1CC[C@]2(C(=O)OCCOCCOCC[P+](c3ccccc3)(c3ccccc3)c3ccccc3)CC[C@]3(C)[C@H](CC[C@@H]4[C@@]5(C)CC[C@H](O)C(C)(C)[C@@H]5CC[C@]43C)[C@@H]12
IC50 ([1]; Homo sapiens, MCF7): 700 nM
Activity [5]: Active
IC50 ([2]; Homo sapiens): 740 nM
inhibition [6]: Dose-dependent effect
Activity [7]: Active
Activity [3]: Active

C[C@H]1[C@H](C)CC[C@]2(C(=O)OCCOCCOCC[P+](c3ccccc3)(c3ccccc3)c3ccccc3)CC[C@]3(C)C(=CC[C@@H]4[C@@]5(C)CC[C@H](OC(=O)C(Cl)Cl)C(C)(C)[C@@H]5CC[C@]43C)[C@H]12
IC50 ([1]; Homo sapiens, MCF7): 3900 nM
IC50 ([2]; Homo sapiens): 1180 nM
Activity [3]: Active
IC50 [4]: 1130 nM

C=C(C)[C@@H]1CC[C@]2(C(=O)OCCOCCOCC[P+](c3ccccc3)(c3ccccc3)c3ccccc3)CC[C@]3(C)[C@H](CC[C@@H]4[C@@]5(C)CC[C@H](OC(C)=O)C(C)(C)[C@@H]5CC[C@]43C)[C@@H]12 [listing 1 of 2 here]
IC50 ([1]; mcf7): 1510 nM
IC50 [2]: 1280 nM

C=C(C)[C@@H]1CC[C@]2(C(=O)OCCOCCOCC[P+](c3ccccc3)(c3ccccc3)c3ccccc3)CC[C@]3(C)[C@H](CC[C@@H]4[C@@]5(C)CC[C@H](OC(=O)C(Cl)Cl)C(C)(C)[C@@H]5CC[C@]43C)[C@@H]12
IC50 ([1]; Homo sapiens, MCF7): 2310 nM
IC50 ([2]; Homo sapiens): 950 nM
Activity [3]: Active
IC50 [4]: 660 nM

C[C@H]1[C@H](C)CC[C@]2(C(=O)OCCCC[P+](c3ccccc3)(c3ccccc3)c3ccccc3)CC[C@]3(C)C(=CC[C@@H]4[C@@]5(C)CC[C@H](OC(=O)C(Cl)Cl)C(C)(C)[C@@H]5CC[C@]43C)[C@H]12
IC50 ([1]; Homo sapiens, MCF7): 2760 nM
IC50 ([2]; Homo sapiens): 4400 nM
Activity [3]: Active
IC50 [4]: 1750 nM

C=C(C)[C@@H]1CC[C@]2(C(=O)O)CC[C@]3(C)[C@H](CC[C@@H]4[C@@]5(C)CC[C@H](OC(=O)C(Cl)Cl)C(C)(C)[C@@H]5CC[C@]43C)[C@@H]12
IC50 ([1]; Homo sapiens, MCF7): 15900 nM
IC50 ([2]; Homo sapiens): 4900 nM

C[C@H]1[C@H](C)CC[C@]2(C(=O)O)CC[C@]3(C)C(=CC[C@@H]4[C@@]5(C)CC[C@H](OC(=O)C(Cl)Cl)C(C)(C)[C@@H]5CC[C@]43C)[C@H]12
IC50 ([1]; Homo sapiens, MCF7): > 20000 nM
IC50 ([2]; Homo sapiens): > 10000 nM

C=C(C)[C@@H]1CC[C@]2(C(=O)O)CC[C@]3(C)[C@H](CC[C@@H]4[C@@]5(C)CC[C@H](O)C(C)(C)[C@@H]5CC[C@]43C)[C@@H]12 [BETULINIC ACID]
IC50 ([1]; Homo sapiens, MCF7): > 25000 nM
Activity [8]: Active
Activity [9]: Active
Activity [10]: Active
Activity [5]: inactive
Activity [11]: Active
inhibition [12]: inactive
Activity [7]: inactive
Activity [3]: inactive
Activity [13]: 2.2%

C=C(C)[C@@H]1CC[C@]2(C(=O)OCCOCCOCC[P+](c3ccccc3)(c3ccccc3)c3ccccc3)CC[C@]3(C)[C@H](CC[C@@H]4[C@@]5(C)CC[C@H](OC(C)=O)C(C)(C)[C@@H]5CC[C@]43C)[C@@H]12 [listing 2 of 2 here]
inhibition [6]: Dose-dependent effect
Activity [3]: Active

C=C(C)[C@@H]1CC[C@]2(C(=O)OCCOCCOCC[P+](c3ccccc3)(c3ccccc3)c3ccccc3)CC[C@]3(C)[C@H](CC[C@@H]4[C@@]5(C)CC[C@H](OC(C)=O)C(C)(C)[C@@H]5CC[C@]43C)[C@@H]12.[Br-]
IC50 ([1]; Homo sapiens, MCF7): 850 nM
IC50 ([2]; Homo sapiens): 980 nM
Activity [13]: 29.9%
